Bioassay records: PubChem BioAssay, several laboratories
Most compounds without a hit are left out; they make up all but 4.5% or so of the library.
MrgX1 antag: antagonists of human MrgX1 receptor. MRGX1-HEK293 calcium flux, Fluo-4, BAM8-22 antagonism; stronger effect = lower value. B-score at 10 µM. AID 588676. hit rate 1.3% among 310,000. Q96LB2;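 active = calcium-response B-score plate-corrected more than 3 library SD below zero, starting fluorescence within 5 deviations, no agonist response on first addition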;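 note: peak minus trough fluorescence over baseline after final BAM8-22 challenge near maximal dose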
Target sequence (Q96LB2 whole entry, looked up): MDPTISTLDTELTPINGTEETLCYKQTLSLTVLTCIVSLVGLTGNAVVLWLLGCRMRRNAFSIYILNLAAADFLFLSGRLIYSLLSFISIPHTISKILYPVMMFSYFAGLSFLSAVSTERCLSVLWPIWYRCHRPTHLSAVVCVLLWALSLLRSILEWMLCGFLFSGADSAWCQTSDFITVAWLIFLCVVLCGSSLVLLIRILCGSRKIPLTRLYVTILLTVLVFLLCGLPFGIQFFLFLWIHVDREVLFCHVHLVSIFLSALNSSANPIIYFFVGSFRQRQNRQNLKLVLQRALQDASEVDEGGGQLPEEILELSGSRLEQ
RGS4 inh: human RGS4 inhibition. HEK293 M3R/RGS4 inducible, Fluo-4 calcium flux; stronger effect = higher value; triggered by carbachol at its EC20. hit rate 0.45% among 310,000. B-score at 10 µM. AID 463165;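 active = B-score, a plate-corrected calcium signal, over three deviations above library mean, with baseline fluorescence within five deviations of library mean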;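 note: RGS4 expression induced by doxycycline in cells with stable M3 receptor; B-score is computed from the integrated fluorescence ratio over baseline after carbachol; higher B-score means a larger calcium signal and so more RGS4 inhibition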
Target sequence (P49798 whole entry, looked up): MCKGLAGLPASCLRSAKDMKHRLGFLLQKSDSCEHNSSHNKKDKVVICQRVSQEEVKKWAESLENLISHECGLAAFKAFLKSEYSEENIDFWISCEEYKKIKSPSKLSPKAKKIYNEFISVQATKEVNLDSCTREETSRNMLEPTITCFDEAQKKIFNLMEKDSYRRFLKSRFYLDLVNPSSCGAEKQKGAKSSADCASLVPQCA
MrgX1 ag: activates human MrgX1 receptor signaling | Q96LB2 | MrgX1-HEK293 cells, Fluo-4 calcium fluorescence, agonist mode; stronger effect = higher value | B-score at 10 µM | hit rate 0.44% among 310,000 | AID 588627;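 active = calcium response B-score plate-corrected fluorescence ratio at least 3 library SD, with starting fluorescence B-score inside 5 SD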
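Test system: HEK293 cells stably expressing human MrgX1 receptor; Input: fifteen thousand cells per well; Dosing: compound delivered in addition one of three; Schedule: overnight seeding, then 1 h dark dye loading; Technique: Fluo-4 NW calcium fluorescence; Measure: B-scored fluorescence response ratio; Controls: positive and negative controls per plate.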
MrgX1 allo act: human MrgX1 positive allosteric modulation, primary screen; MrgX1-HEK293, Fluo-4 calcium flux, FDSS; stronger effect = higher value; Q96LB2; AID 588675; hit rate 0.63% among 310,000; B-score at 10 µM;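 active = plate-corrected calcium response at least 3 library SD above typical, normal starting fluorescence, not activating the receptor alone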;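 note: compound read alongside a low EC10 to EC30 dose of BAM8-22 agonist; peak minus trough fluorescence over baseline measured at the second addition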
PHOSPHO1 inh: PHOSPHO1 (human) inhibition | hit rate 1.1% among 290,000 | AID 1565 | Q8TCT1 | recombinant PHOSPHO1, absorbance phosphatase assay | inhibition, % at 13.3 µM; in the data active = inhibition above about 60%
RGS4 pot: RGS4 potentiation or activation. B-score at 10 µM. AID 463111. HEK293 M3R/inducible RGS4, carbachol calcium flux Fluo4; stronger effect = lower value. hit rate 0.92% among 310,000;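 active = B-score of the integrated calcium signal more than 4 SD below the library mean, with starting fluorescence not abnormally high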;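 note: negative B-score means reduced calcium response which marks RGS4 activation or potentiation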
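Detection: kinetic calcium fluorescence imaging with Fluo4-AM dye, 2 µM / Material: HEK293 cells with stable M3R and inducible RGS4 / Schedule: recording 10 s baseline at 1 Hz, 100 s post-agonist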
Starred values were filed as active, the others as inactive; i = inactive; . = not tested or not shown.

SMILES	MrgX1 antag	RGS4 inh	MrgX1 ag	MrgX1 allo act	PHOSPHO1 inh	RGS4 pot
CCOc1cc(/C=N/NC(=O)COc2ccc(C)cc2)ccc1OC(=O)c1cccs1	i	i	i	i	60*	i
CCOC(=O)N1CCN(C(=O)CSCC(=O)Nc2nc(-c3ccc(OC)cc3)cs2)CC1	i	i	i	i	6	i
Cc1cc(C)c2nc(-c3ccncc3)cc(C(=O)N3CCN(Cc4ccccc4Cl)CC3)c2c1	i	i	i	i	57	-7.4*
CN(C(=O)c1nn(C)c2c1CS(=O)(=O)c1ccccc1-2)c1cccc(Cl)c1	i	i	i	i	36	i
Clc1ccccc1-c1ncc2ccccn12	i	i	i	i	61*	i
Clc1ccc(-c2cn3c(n2)SCC3)cc1	i	i	i	i	-5	i
CC(C)CC(=O)/C(=C/c1ccc(N(C)C)cc1)n1cncn1	i	i	i	i	24	i
CCN(CC)c1ccc(-c2nn3c(-c4n[nH]c5c4CCC5)nnc3s2)cc1	-12*	i	i	i	47	-7.2*
CC1(C#CC[N+]2(C)CCCCC2)CCC2C(O1)c1ccccc1OC2(C)C (stereo not drawn)	i	i	i	i	-5	-7*
COc1ccc(OC)c(S(=O)(=O)NC2CCSc3ccccc32)c1 (stereo not drawn)	i	i	i	i	23	i
Cc1cccc(C(=O)NC(=S)NNC(=O)COc2c(C)cccc2C)c1	i	i	27*	i	9	i
COc1ccc(-c2cn(-c3ccccc3)c3[n+]2CCS3)cc1	i	i	i	i	-10	i
COC(C(=O)Nc1cccc([N+](=O)[O-])c1)c1ccccc1 (stereo not drawn)	i	i	i	i	21	i
O=C(NC1CCCCC1)NC1CCN(C(=S)NCc2ccco2)CC1	i	i	i	i	82*	i
CCc1ccc2oc(C(=O)NCC(c3ccc(OC)cc3)N3CCCCC3)c(C)c2c1 (stereo not drawn)	i	i	i	i	41	-8.1*
CCOc1ccc(OCc2ccc(C(=O)N/N=C(\C)c3ccccn3)cc2)cc1	i	i	i	i	32	i
Cc1cc(C(=O)NC(C)C2CCCO2)c(C)o1 (stereo not drawn)	i	i	i	i	9	i
Cc1cc(C(=O)NNc2ccccc2F)no1	i	i	i	i	-1	-7.7*
CC(OC(=O)c1ccccc1Br)C(=O)Nc1nc(-c2cccc([N+](=O)[O-])c2)cs1 (stereo not drawn)	-5.5*	i	i	i	14	i
CCCCN1CNC(=S)N(c2cc(C)ccc2C)C1	i	i	i	i	61*	i
c1coc(-c2nc(-c3ccco3)c(-c3ccco3)nc2-c2ccco2)c1	i	i	i	i	68*	i
O=C(Cc1cccs1)NNC(=S)NC(=O)c1ccc(F)c(F)c1	i	i	61*	i	41	i
Cn1c(=O)c2c(nc(N3CCc4ccccc4C3)n2C)n(C)c1=O	i	i	i	i	-1	i
Cn1c(Cl)cnc1C(O)(c1ccccc1)c1ccccc1	i	i	i	i	32	i
c1cncc(-c2nc(NCCCn3ccnc3)c3ccccc3n2)c1	i	i	i	i	9	-7*
SMILES	MrgX1 antag	RGS4 inh	MrgX1 ag	MrgX1 allo act	PHOSPHO1 inh	RGS4 pot
CCCN(C(=O)CSCc1ccccc1C)c1c(N)n(Cc2ccccc2)c(=O)[nH]c1=O	-7.2*	i	i	i	.	i
Cc1c(N=C(N)/N=C(\N)Nc2ccccc2)c(=O)n(-c2ccccc2)n1C	-4.6*	i	i	i	-18	i
COC(=O)C(C)Sc1n[nH]c(=S)s1 (stereo not drawn)	i	i	i	i	102*	i
COc1ccc(-c2noc(CN(C(=O)c3ccc4c(c3)OCO4)C(C)C)n2)cc1	i	i	i	i	26	i
O=C(O)c1ccc(Cl)c2c1C1C=CCC1C(c1ccccn1)N2 (stereo not drawn)	i	i	i	i	83*	i
CCCCNC(=S)N(Cc1c(C)noc1C)c1ccccc1	i	i	i	i	-6	i
COc1ccc(Cl)cc1N(CC(=O)Nc1ccc2c(c1)OCO2)S(C)(=O)=O	i	i	i	i	69*	i
O=C(COC(=O)C1CC(O)CN1S(=O)(=O)c1ccc(Cl)cc1)c1cccc(Cl)c1 (stereo not drawn)	i	i	i	i	1	i
O=C1NC(=S)S/C1=C/c1ccc(N2CCOCC2)o1	i	i	i	i	86*	i
CCCCn1c(SCC(=O)OCC)nc2c1c(=O)[nH]c(=O)n2C	i	i	i	i	-1	i
O=C(NCCN1CCCC1)c1cccc(Cl)c1	i	i	i	i	60*	i
CC(C)CCOc1ccc(C(=O)N2CCCC2C(=O)O)cc1 (stereo not drawn)	i	i	i	i	40	i
CC(C)n1c(SCC(=O)NC2CC2)nnc1-c1ccco1	i	i	i	i	66*	i
Cc1[nH]c2ccccc2c1CN1CCC(Cc2ccccc2)CC1	i	i	i	i	53	i
COc1ccc(OCc2nn[nH]n2)cc1	i	i	i	i	14	i
NC(=O)[C@H]1CC2(CC(c3cccc(NC(=O)CC(c4ccccc4)c4ccccc4)c3)=NO2)CN1C(=O)c1ccccc1C(=O)c1ccccc1 (stereo partly drawn)	i	i	i	i	26	i
C/C(=N\n1cnnc1)c1ccccc1	i	i	i	i	8	i
COc1ccc(-c2cc(C(=O)Nc3ccc(C)c(C)c3)no2)cc1	i	i	i	i	61*	i
COc1cc(/C=N/N=C(N)N)ccc1OCc1ccccc1Cl	i	i	i	6.5*	-87	i
O=C(COc1ccc([N+](=O)[O-])cc1)Nc1ccc2c(c1)OCO2	i	i	i	i	-8	i
CCN(CC)CCCN1C(=O)c2oc3ccccc3c(=O)c2C1c1cccs1 (stereo not drawn)	i	i	i	11*	-7	i
